System: Japanese patients with T2DM
Assay: Clinical laboratory tests and vital signs, 7-day once-daily dosing
Type: in vivo, human
Procedure, shortened: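 Randomized, single-blind, placebo-controlled, parallel-group study in Japanese T2DM outpatients (HbA1c 6.9–10.5%, FPG ≥126 mg/dL, stable diet 4 weeks, age 20–74 y). Test compound 0.5, 1, 2.5 or 5 mg or placebo was given orally once daily for 7 days before breakfast. Safety set was all dosed patients. AEs were coded in MedDRA 12.1 and graded mild/moderate/severe, with drug relation judged by the investigator. Labs, vital signs, body weight and ECG were also recorded.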

SMILES: CCOc1ccc(Cc2cc([C@@H]3S[C@H](CO)[C@@H](O)[C@H](O)[C@H]3O)c(OC)cc2C)cc1 [Luseogliflozin, (1S)-1,5-anhydro-1-[5-(4-ethoxybenzyl)-2-methoxy-4-methylphenyl]-1-thio-D-glucitol]
- Cystatin C, change from baseline (0.5 mg OD, Day 1): -0.040 ± 0.018 mg/L
- DBP, change from baseline (0.5 mg OD, Day 1): 3.0 ± 5.2 mmHg
- Hematocrit, change from baseline (0.5 mg OD, Day 1): −1.14 ± 0.73%
- SBP, change from baseline (0.5 mg OD, Day 1): −1.7 ± 6.0 mmHg
- Serum calcium, change from baseline (0.5 mg OD, Day 1): -0.19 ± 0.12 mg/dL
- Serum phosphorus, change from baseline (0.5 mg OD, Day 1): 0.30 ± 0.40 mg/dL
- Urinary NAG, change from baseline (0.5 mg OD, Day 1): −0.31 ± 0.67 U/L
- Urinary calcium, change from baseline (0.5 mg OD, Day 1): 0.01 ± 0.04 g/day
- Urinary phosphorus, change from baseline (0.5 mg OD, Day 1): -0.13 ± 0.10 g/day
- Urinary type IV collagen, change from baseline (0.5 mg OD, Day 1): −0.40 ± 1.08 μg/g creatinine
- Urinary uric acid, change from baseline (0.5 mg OD, Day 1): 0.04 ± 0.05 g/day
- Urinary β2-microglobulin, change from baseline (0.5 mg OD, Day 1): -12.4 ± 25.2 µg/L
- Cystatin C, change from baseline (0.5 mg OD, Day 7): -0.067 ± 0.029 mg/L
- DBP, change from baseline (0.5 mg OD, Day 7): 3.1 ± 3.8 mmHg
- Hematocrit, change from baseline (0.5 mg OD, Day 7): −2.20 ± 0.95%
- SBP, change from baseline (0.5 mg OD, Day 7): −5.9 ± 3.8 mmHg
- Serum calcium, change from baseline (0.5 mg OD, Day 7): -0.24 ± 0.05 mg/dL
- Serum phosphorus, change from baseline (0.5 mg OD, Day 7): 0.16 ± 0.40 mg/dL
- Urinary NAG, change from baseline (0.5 mg OD, Day 7): −0.06 ± 0.80 U/L
- Urinary calcium, change from baseline (0.5 mg OD, Day 7): 0.01 ± 0.04 g/day
- Urinary phosphorus, change from baseline (0.5 mg OD, Day 7): -0.04 ± 0.13 g/day
- Urinary type IV collagen, change from baseline (0.5 mg OD, Day 7): −0.21 ± 1.25 μg/g creatinine
- Urinary uric acid, change from baseline (0.5 mg OD, Day 7): -0.01 ± 0.07 g/day
- Urinary β2-microglobulin, change from baseline (0.5 mg OD, Day 7): -7.4 ± 27.1 µg/L
- Cystatin C, change from baseline (1 mg OD, Day 1): 0.005 ± 0.077 mg/L
- DBP, change from baseline (1 mg OD, Day 1): 0.4 ± 4.9 mmHg
- Hematocrit, change from baseline (1 mg OD, Day 1): −1.26 ± 0.86%
- SBP, change from baseline (1 mg OD, Day 1): 3.5 ± 9.6 mmHg
- Serum calcium, change from baseline (1 mg OD, Day 1): -0.19 ± 0.16 mg/dL
- Serum phosphorus, change from baseline (1 mg OD, Day 1): 0.57 ± 0.32 mg/dL
- Urinary NAG, change from baseline (1 mg OD, Day 1): −0.33 ± 0.99 U/L
- Urinary calcium, change from baseline (1 mg OD, Day 1): 0.00 ± 0.00 g/day
- Urinary phosphorus, change from baseline (1 mg OD, Day 1): -0.13 ± 0.10 g/day
- Urinary type IV collagen, change from baseline (1 mg OD, Day 1): −0.44 ± 0.61 μg/g creatinine
- Urinary uric acid, change from baseline (1 mg OD, Day 1): 0.08 ± 0.07 g/day
- Urinary β2-microglobulin, change from baseline (1 mg OD, Day 1): -8.5 ± 31.3 µg/L
- Cystatin C, change from baseline (1 mg OD, Day 7): -0.061 ± 0.043 mg/L
- DBP, change from baseline (1 mg OD, Day 7): −0.8 ± 6.6 mmHg
- Hematocrit, change from baseline (1 mg OD, Day 7): −2.68 ± 0.89%
- SBP, change from baseline (1 mg OD, Day 7): −2.4 ± 12.8 mmHg
- Serum calcium, change from baseline (1 mg OD, Day 7): -0.41 ± 0.14 mg/dL
- Serum phosphorus, change from baseline (1 mg OD, Day 7): 0.20 ± 0.21 mg/dL
- Urinary NAG, change from baseline (1 mg OD, Day 7): 0.73 ± 0.80 U/L
- Urinary calcium, change from baseline (1 mg OD, Day 7): 0.00 ± 0.00 g/day
- Urinary phosphorus, change from baseline (1 mg OD, Day 7): 0.00 ± 0.13 g/day
- Urinary type IV collagen, change from baseline (1 mg OD, Day 7): 0.66 ± 1.22 μg/g creatinine
- Urinary uric acid, change from baseline (1 mg OD, Day 7): -0.03 ± 0.20 g/day
- Urinary β2-microglobulin, change from baseline (1 mg OD, Day 7): 17.3 ± 54.9 µg/L
- Cystatin C, change from baseline (2.5 mg OD, Day 1): 0.016 ± 0.060 mg/L
- DBP, change from baseline (2.5 mg OD, Day 1): −4.3 ± 5.6 mmHg
- Hematocrit, change from baseline (2.5 mg OD, Day 1): −0.58 ± 1.48%
- SBP, change from baseline (2.5 mg OD, Day 1): −5.6 ± 9.5 mmHg
- Serum calcium, change from baseline (2.5 mg OD, Day 1): -0.15 ± 0.23 mg/dL
- Serum phosphorus, change from baseline (2.5 mg OD, Day 1): 0.68 ± 0.23 mg/dL
- Urinary NAG, change from baseline (2.5 mg OD, Day 1): −0.68 ± 1.33 U/L
- Urinary calcium, change from baseline (2.5 mg OD, Day 1): -0.01 ± 0.04 g/day
- Urinary phosphorus, change from baseline (2.5 mg OD, Day 1): -0.24 ± 0.07 g/day
- Urinary type IV collagen, change from baseline (2.5 mg OD, Day 1): −0.05 ± 1.13 μg/g creatinine
- Urinary uric acid, change from baseline (2.5 mg OD, Day 1): -0.01 ± 0.04 g/day
- Urinary β2-microglobulin, change from baseline (2.5 mg OD, Day 1): -11.0 ± 44.9 µg/L
- Cystatin C, change from baseline (2.5 mg OD, Day 7): -0.064 ± 0.054 mg/L
- DBP, change from baseline (2.5 mg OD, Day 7): −6.1 ± 5.6 mmHg
- Hematocrit, change from baseline (2.5 mg OD, Day 7): −2.89 ± 1.81%
- SBP, change from baseline (2.5 mg OD, Day 7): −8.8 ± 10.9 mmHg
- Serum calcium, change from baseline (2.5 mg OD, Day 7): -0.40 ± 0.27 mg/dL
- Serum phosphorus, change from baseline (2.5 mg OD, Day 7): 0.38 ± 0.29 mg/dL
- Urinary NAG, change from baseline (2.5 mg OD, Day 7): −0.08 ± 1.26 U/L
- Urinary calcium, change from baseline (2.5 mg OD, Day 7): 0.00 ± 0.05 g/day
- Urinary phosphorus, change from baseline (2.5 mg OD, Day 7): -0.03 ± 0.17 g/day
- Urinary type IV collagen, change from baseline (2.5 mg OD, Day 7): 0.21 ± 1.85 μg/g creatinine
- Urinary uric acid, change from baseline (2.5 mg OD, Day 7): -0.06 ± 0.07 g/day
- Urinary β2-microglobulin, change from baseline (2.5 mg OD, Day 7): 5.5 ± 44.0 µg/L
- Cystatin C, change from baseline (5 mg OD, Day 1): 0.028 ± 0.042 mg/L
- DBP, change from baseline (5 mg OD, Day 1): 0.6 ± 6.0 mmHg
- Hematocrit, change from baseline (5 mg OD, Day 1): −0.54 ± 0.85%
- SBP, change from baseline (5 mg OD, Day 1): −1.3 ± 12.5 mmHg
- Serum calcium, change from baseline (5 mg OD, Day 1): -0.10 ± 0.20 mg/dL
- Serum phosphorus, change from baseline (5 mg OD, Day 1): 1.08 ± 0.37 mg/dL
- Urinary NAG, change from baseline (5 mg OD, Day 1): −0.81 ± 1.01 U/L
- Urinary calcium, change from baseline (5 mg OD, Day 1): -0.01 ± 0.04 g/day
